Experimental findings from ChEMBL document CHEMBL2203056, “Antimutagenic thio compounds from Sisymbrium officinale” (J Nat Prod, 2012) are described below.

The nature of data set [1]: Cytotoxicity against Escherichia coli WP2 (trpE65 deltauvrA) assessed as cell viability up to 10 to 300 ug/mL after 72 hrs in presence of 25 ug/plate 2-aminoanthracene and metabolic activation system S9. Particulars: read-out: Activity. The class given is ADME, organism-based. Summed up: (§1)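 Viability check on the antimutagenicity mixtures. Culture, mutagen (MMS 1700 μg/plate; 2AA or 2AF 25 μg/plate with S9 mix), test substance and S9 mix or 0.1 M phosphate buffer were shaken 30 min at 37 °C. Mixtures were diluted to 2 × 10^3 cells/mL, plated in top agar on nutrient agar and incubated 72 h at 37 °C. Colonies counted and compared with the solvent-only negative control.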

For data set [2], the system named is Escherichia coli. The data set is described as follows: Antimutagenic activity in Escherichia coli WP2 (trpE65 deltauvrA) assessed as maximal inhibition of methyl methane sulfonate-induced mutagenic effect at 10 to 300 ug/plate after 72 hrs in absence of metabolic activation system S9 by Ames test. The class given is functional. Summed up:
(§2)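 Preincubation Ames test with E. coli WP2 strains, from 16 h overnight cultures at 37 °C (about 2 × 10^9 bacteria/mL). Culture, mutagen, test substance (DMSO, 2% v/v vehicle) and either S9 mix (phenobarbital/β-naphthoflavone-induced rat liver) or 0.1 M phosphate buffer were shaken 30 min at 37 °C. Mutagens were MMS 1700 μg/plate without S9, and 2AA or 2AF 25 μg/plate with S9. Then top agar with 0.5 mM tryptophan on minimal agar, 72 h at 37 °C; tryptophan-independent revertants scored. Inhibition = 100 − (T/M × 100). Triplicates, at least two experiments.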
(The Ames test uses bacterial strains that need an amino acid and regain growth without it when mutated back.)

Data set [3] is described as follows: Cytotoxicity against Escherichia coli WP2 (trpE65 deltauvrApKM101) assessed as cell viability up to 10 to 300 ug/mL after 72 hrs in presence of 1700 ug/plate methyl methane sulfonate. The class given is organism-based. Particulars: Escherichia coli WP2 (trpE65 deltauvrApKM101) cells, read-out: Activity. A digest of the protocol: as §1
Data set [4] has as its system Escherichia coli. The data set is described as follows: Antimutagenic activity in Escherichia coli WP2 (trpE65 deltauvrA) assessed as maximal inhibition of 2-aminoanthracene-induced mutagenic effect at 10 to 300 ug/plate after 72 hrs in presence of metabolic activation system S9 by Ames test. The class given is functional. A digest of the protocol:
as §2

A short description of data set [5]: Cytotoxicity against Escherichia coli WP2 (trpE65 deltauvrApKM101) assessed as cell viability up to 10 to 300 ug/mL after 72 hrs in presence of 25 ug/plate 2-aminoanthracene and metabolic activation system S9. The class given is ADME, organism-based. As to conditions: read-out: Activity. Summed up:
as §1

Data set [6] in a line: Cytotoxicity against Escherichia coli WP2 (trpE65 deltauvrApKM101) assessed as cell viability up to 10 to 300 ug/mL after 72 hrs in presence of 25 ug/plate 2-aminofluorene and metabolic activation system S9. The class given is ADME, organism-based. As to conditions: read-out: Activity.
Data set [7] in a line: Cytotoxicity against Escherichia coli WP2 (trpE65) assessed as cell viability up to 10 to 300 ug/mL after 72 hrs in presence of 25 ug/plate 2-aminoanthracene and metabolic activation system S9. The class given is ADME, organism-based. Particulars: read-out: Activity.
Data set [8] can be described thus: Cytotoxicity against Escherichia coli WP2 (trpE65) assessed as cell viability up to 10 to 300 ug/mL after 72 hrs in presence of 1700 ug/plate methyl methane sulfonate. The class given is organism-based. Particulars: Escherichia coli WP2 (trpE65) cells, read-out: Activity. Summed up:
as §1

A short description of data set [9]: Cytotoxicity against Escherichia coli WP2 (trpE65 deltauvrA) assessed as cell viability up to 10 to 300 ug/mL after 72 hrs in presence of 25 ug/plate 2-aminofluorene and metabolic activation system S9. The class given is ADME, organism-based. Particulars: read-out: Activity.
A short description of data set [10]: Solubility of the compound up to 110 ug/mL. The class given is physicochemical. Summed up: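 Compounds dissolved in DMSO by sonication, stock up to 12 mg/mL. Insolubility in the final assay mixture judged as a precipitate visible to the unaided eye.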
For data set [11], the system named is Escherichia coli. The data set is described as follows: Antimutagenic activity in Escherichia coli WP2 (trpE65) assessed as maximal inhibition of methyl methane sulfonate-induced mutagenic effect at 10 to 300 ug/plate after 72 hrs in absence of metabolic activation system S9 by Ames test. The class given is functional. Summed up: as §2
For data set [12], the system named is Escherichia coli. The data set is described as follows: Antimutagenic activity in Escherichia coli WP2 (trpE65 deltauvrApKM101) assessed as maximal inhibition of 2-aminoanthracene-induced mutagenic effect at 10 to 300 ug/plate after 72 hrs in presence of metabolic activation system S9 by Ames test. The class given is functional. A digest of the protocol:
as §2

In data set [13] the test system is Escherichia coli. The data set is described as follows: Antimutagenic activity in Escherichia coli WP2 (trpE65) assessed as maximal inhibition of 2-aminofluorene-induced mutagenic effect at 10 to 300 ug/plate after 72 hrs in presence of metabolic activation system S9 by Ames test. The class given is functional. Summed up:
as §2

Data set [14] can be described thus: Cytotoxicity against Escherichia coli WP2 (trpE65) assessed as cell viability up to 10 to 300 ug/mL after 72 hrs in presence of 25 ug/plate 2-aminofluorene and metabolic activation system S9. The class given is ADME, organism-based. As to conditions: read-out: Activity. Summed up:
as §1

For data set [15], the system named is Escherichia coli. The data set is described as follows: Antimutagenic activity in Escherichia coli WP2 (trpE65 deltauvrApKM101) assessed as maximal inhibition of methyl methane sulfonate-induced mutagenic effect at 10 to 300 ug/plate after 72 hrs in absence of metabolic activation system S9 by Ames test. The class given is functional. Summed up: as §2
Data set [16] is described as follows: Cytotoxicity against Escherichia coli WP2 (trpE65 deltauvrA) assessed as cell viability up to 10 to 300 ug/mL after 72 hrs in presence of 1700 ug/plate methyl methane sulfonate. The class given is organism-based. As to conditions: Escherichia coli WP2 (trpE65 deltauvrA) cells, read-out: Activity. Summed up:
as §1

Consider `CC(C)/C(=N/OS(=O)(=O)O)S[C@@H]1O[C@H](CO)[C@@H](O)[C@H](O)[C@H]1O` [GLUCOPUTRANJIVIN], for which the viability at 72 h in data set [1] was 77%; in data set [3] it was 80%; in data set [5], 93%; in data set [6] it was 93%; in data set [7], 77%; in [8], 80%. The viability at 72 h in data set [9] was determined as 77%; in data set [14], 77%; in data set [16] it was 82%. In addition, the “inhibition (INH)” value in the data set with Escherichia coli [2] amounted to 44.6%; with Escherichia coli [4], 80.1%; in the data set with Escherichia coli [11], 32.8%; in the data set on Escherichia coli [12], 21.5%; in the data set with Escherichia coli [13], 61.6%; in the data set on Escherichia coli [15], 38.5%. The solubility result in data set [10] was “soluble”.

For the compound `CC(C)N=C=S` [ISOPROPYL ISOTHIOCYANATE], the viability at 72 h in [1] was determined as 77%; in [3], 80%; in data set [5] it was 93%; in data set [6] it was 93%; in [7], 77%; in data set [8], 80%. Moreover, the viability at 72 h in data set [9] was 77%; in data set [14] it was 77%; in data set [16] it was 82%. Moreover, the “inhibition (INH)” value in the data set with Escherichia coli [2] came out at 45.7%; in the data set with Escherichia coli [4] it was 81.9%; in the data set on Escherichia coli [11], 9.7%; in the data set on Escherichia coli [12], 18.6%; in the data set with Escherichia coli [13], 57.9%; in the data set on Escherichia coli [15] it was 32.9%. In addition, in data set [10], the solubility result is “soluble”.
